{"data": "Assay results of several laboratories", "effect on": "metabolic stability", "note": "Each line is one published result; the experiments were not run side by side."}
{"SMILES": "Cc1[nH]c(C)c(S(=O)(=O)Nc2ccc(C(F)(F)F)c(Cl)c2)c1C(=O)N1CCC(F)(F)C1", "test system": "rat, liver microsomes", "endpoint": "microsomal CLint", "result": "87 µL/min/mg"}
{"SMILES": "Cc1cc(S(=O)(=O)N[C@H]2C[C@H](CN3CCN(c4ccc(C5CCC(=O)NC5=O)c(Cl)c4)CC3)C2)ccc1Nc1ncc(C(F)(F)F)c(N2CCC[C@](C)(O)C2)n1 (some centres unmarked)", "test system": "rat, liver microsomes", "setting": "1 µM", "endpoint": "scaled CLint", "result": "36 mL/min/kg"}
{"SMILES": "N#Cc1ccc(-c2csc(CNC(=O)[C@H]3CCCN(C(=O)COC4CC4)C3)n2)cc1", "test system": "male Sprague-Dawley rat, liver microsomes", "setting": "0.5 µM", "endpoint": "microsomal CLint", "result": "100 µL/min/mg"}
{"SMILES": "Cc1cc(S(=O)(=O)N[C@H]2CC[C@H](CN3CCN(c4ccc(C5CCC(=O)NC5=O)c(Cl)c4)CC3)CC2)ccc1Nc1ncc(C(F)(F)F)c(N2CCC[C@](C)(O)C2)n1 (some centres unmarked)", "test system": "rat, liver microsomes", "setting": "1 µM", "endpoint": "scaled CLint", "result": "< 21 mL/min/kg"}
{"SMILES": "CCONC(=O)N1CCC[C@H](C(=O)NCc2nc(-c3ccc(C#N)cc3)cs2)C1", "test system": "male Sprague-Dawley rat, liver microsomes", "setting": "0.5 µM", "endpoint": "microsomal CLint", "result": "33 µL/min/mg"}
{"SMILES": "COc1cnc(Nc2cnnc3ccc(-c4ccc(N5CCN(C)CC5)cc4)cc23)nc1", "test system": "rat, hepatocytes", "endpoint": "hepatocyte CLint", "result": "> 300 µL/min/10⁶ cells"}
{"SMILES": "Cc1ccc(N(c2ccc(NC(=O)CN(C)c3ccccc3N3CCCC3=O)cc2)C(C)C)cc1", "test system": "rat, hepatocytes", "endpoint": "hepatocyte CLint", "result": "> 92 µL/min/10⁶ cells"}
{"SMILES": "COc1cc(-c2cc(C(C)=O)n3ccccc23)c(OC)cc1Cn1ccnc1", "test system": "rat, liver microsomes", "setting": "1 µM, pH 7.4", "endpoint": "scaled CLint", "result": "145 mL/min/kg"}
{"SMILES": "N#Cc1ccc(C[C@@H](Nc2c(Nc3ccc(F)cc3)c(=O)c2=O)C(=O)N2CCc3ccccc32)cc1", "test system": "rat, liver microsomes", "setting": "10 µM, pH 7.4", "endpoint": "microsomal CLint", "result": "46.2 µL/min/mg"}
{"SMILES": "Cc1cc(S(=O)(=O)NC2CC(N3CCN(CC4CCN(c5cccc6c5n(C)c(=O)n6C5CCC(=O)NC5=O)CC4)C4(CC4)C3)C2)ccc1Nc1ncc(C(F)(F)F)c(N2CCC[C@](C)(O)C2)n1 (some centres unmarked)", "test system": "rat, liver microsomes", "setting": "1 µM", "endpoint": "scaled CLint", "result": "< 21 mL/min/kg"}
{"SMILES": "Cc1ccc(N(C)c2ccc(NC(=O)CN(C)c3cccnc3N3CCCC3=O)cc2)cc1", "test system": "rat, hepatocytes", "endpoint": "hepatocyte CLint", "result": "> 92 µL/min/10⁶ cells"}
{"SMILES": "CNS(=O)(=O)c1ccc(Nc2ncc(C(F)(F)F)c([C@H]3CC[C@@](C)(O)CC3)n2)c(C)c1", "test system": "rat, liver microsomes", "setting": "1 µM", "endpoint": "scaled CLint", "result": "< 21 mL/min/kg"}
{"SMILES": "N#Cc1ccc(C[C@H](Nc2nnc(-c3ccc(Br)cc3)s2)C(=O)N2CCc3ccccc32)cc1", "test system": "rat, liver microsomes", "setting": "10 µM, pH 7.4", "endpoint": "microsomal CLint", "result": "46.2 µL/min/mg"}
{"SMILES": "Cc1ccc(N(c2ccc(NC(=O)CN(C)c3ccccc3N3CCCC3=O)cn2)C(C)C)cc1", "test system": "rat, hepatocytes", "endpoint": "hepatocyte CLint", "result": "86 µL/min/10⁶ cells"}
{"SMILES": "Cc1cc(S(=O)(=O)NC2CCC(CC3CCN(c4ccc(C5CCC(=O)NC5=O)cc4)CC3)CC2)ccc1Nc1ncc(C(F)(F)F)c(N2CCC[C@](C)(O)C2)n1 (some centres unmarked)", "test system": "rat, liver microsomes", "setting": "1 µM", "endpoint": "scaled CLint", "result": "< 21 mL/min/kg"}
{"SMILES": "CCONC(=O)N1CCC[C@H](C(=O)NCc2nc(-c3ccccc3)cs2)C1", "test system": "male Sprague-Dawley rat, liver microsomes", "setting": "0.5 µM", "endpoint": "microsomal CLint", "result": "31 µL/min/mg"}
{"SMILES": "COc1cc(NC(=O)Cn2cc(Cl)c3ccc(-c4cnn(C)c4)cc32)cc(OC)c1OC", "test system": "rat, hepatocytes", "endpoint": "hepatocyte CLint", "result": "< 1 µL/min/10⁶ cells"}
{"SMILES": "Cc1ccc(N(C)c2ccc(NC(=O)CN(C)c3ccccc3N3CCCC3=O)cn2)cc1", "test system": "rat, hepatocytes", "endpoint": "hepatocyte CLint", "result": "> 92 µL/min/10⁶ cells"}
{"SMILES": "Cc1cc(S(=O)(=O)N[C@]2(C)C[C@@H](N3CCN(CC4CCN(c5ccc6c(c5F)n(C)c(=O)n6C5CCC(=O)NC5=O)CC4)CC3)C2)ccc1Nc1ncc(C(F)(F)F)c(N2CCC[C@](C)(O)C2)n1 (some centres unmarked)", "test system": "rat, liver microsomes", "setting": "1 µM", "endpoint": "scaled CLint", "result": "< 21 mL/min/kg"}
{"SMILES": "N#Cc1ccc(C[C@H](NC(=O)c2cc3cc(F)ccc3[nH]2)C(=O)N2CCc3ccccc32)cc1", "test system": "rat, liver microsomes", "setting": "10 µM, pH 7.4", "endpoint": "microsomal CLint", "result": "9.1 µL/min/mg"}
{"SMILES": "CONC(=O)N1CCC[C@H](C(=O)NCc2nc(-c3ccccc3)cs2)C1", "test system": "male Sprague-Dawley rat, liver microsomes", "setting": "0.5 µM", "endpoint": "microsomal CLint", "result": "18 µL/min/mg"}
{"SMILES": "CN(CC(=O)Nc1ccc(N(C)c2ccc(Cl)c(F)c2)cc1)c1ccccc1N1CCCC1=O", "test system": "rat, hepatocytes", "endpoint": "hepatocyte CLint", "result": "79 µL/min/10⁶ cells"}
{"SMILES": "C[C@H]1CN(CC2CCN(c3ccc(C4CCC(=O)NC4=O)cc3F)CC2)CC[C@H]1NS(=O)(=O)c1ccc(Nc2ncc(C(F)(F)F)c(N3CCC[C@](C)(O)C3)n2)c(F)c1 (some centres unmarked)", "test system": "rat, liver microsomes", "setting": "1 µM", "endpoint": "scaled CLint", "result": "45 mL/min/kg"}
{"SMILES": "CCOCC(=O)N1CCC[C@H](C(=O)NCc2nc(-c3ccc(C#N)nc3)cs2)C1", "test system": "male Sprague-Dawley rat, liver microsomes", "setting": "0.5 µM", "endpoint": "scaled CLint", "result": "19 mL/min/kg"}
{"SMILES": "Cc1ccc(Oc2ccc(NC(=O)CNc3ccccc3-n3cncn3)cc2)cc1", "test system": "rat, hepatocytes", "endpoint": "hepatocyte CLint", "result": "46 µL/min/10⁶ cells"}
{"SMILES": "CCOCC(=O)N1CCC[C@H](C(=O)NCc2nc(-c3ccc(C)nc3)cs2)C1", "test system": "male Sprague-Dawley rat, liver microsomes", "setting": "0.5 µM", "endpoint": "microsomal CLint", "result": "19 µL/min/mg"}
{"SMILES": "Cc1ccc(N(C)c2ccc(NC(=O)CN(C)c3ccccc3N3CCCC3=O)cc2)cc1", "test system": "rat, hepatocytes", "endpoint": "hepatocyte CLint", "result": "> 92 µL/min/10⁶ cells"}
{"SMILES": "Cc1ccc(Nc2cnnc3ccc(-c4ccc(N5CCN(C)CC5)cc4)cc23)cn1", "test system": "rat, hepatocytes", "endpoint": "hepatocyte CLint", "result": "15 µL/min/10⁶ cells"}
{"SMILES": "O=C(NCc1nc(-c2ccc(C(F)(F)F)cc2)cs1)[C@H]1CCCN(C(=O)CO[C@H]2CCCNC2)C1", "test system": "male Sprague-Dawley rat, liver microsomes", "setting": "0.5 µM", "endpoint": "microsomal CLint", "result": "3.6 µL/min/mg"}
{"SMILES": "CC(C)N(c1ccc(Cl)c(F)c1)c1ccc(NC(=O)CN(C)c2ccccc2N2CCCC2=O)cn1", "test system": "rat, hepatocytes", "endpoint": "hepatocyte CLint", "result": "62 µL/min/10⁶ cells"}
{"SMILES": "CNS(=O)(=O)c1ccc(Nc2ncc3cc(Cl)c(=O)n(C4CCCC4)c3n2)c(C)c1", "test system": "rat, liver microsomes", "setting": "1 µM", "endpoint": "scaled CLint", "result": "70 mL/min/kg"}
{"SMILES": "NCCOCC(=O)N1CCC[C@H](C(=O)NCc2nc(-c3ccc(C(F)(F)F)cc3)cs2)C1", "test system": "male Sprague-Dawley rat, liver microsomes", "setting": "0.5 µM", "endpoint": "scaled CLint", "result": "< 5.6 mL/min/kg"}
